{"data": "Measured values collected from several papers", "target": "Serine/threonine-protein kinase WNK1 (WNK1, Homo sapiens, UniProt Q9H4A3)", "note": "Lines come from different studies, so protocols differ."}
{"Compound": "CN(c1ccnc(CNc2nc(Nc3ccc4c(c3)CC(=O)N4)ncc2C(F)(F)F)n1)S(C)(=O)=O", "test": "cell-free assay, competition with immobilised ligand", "conditions": "1 µM", "measurement": "remaining binding", "value": "87%"}
{"Compound": "O=C(CSc1nc2nccnc2c(=O)n1CCc1ccccc1)Nc1nccs1", "test": "enzyme activity, inhibitor", "conditions": "10 µM", "measurement": "inhibition", "value": "1%"}
{"Compound": "FC(F)(F)Oc1cccc(-c2cnc3ccc(-c4ccncc4)nn23)c1", "test": "enzyme activity, inhibitor, radiometric", "conditions": "5 µM", "measurement": "activity vs control", "value": "99%"}
{"Compound": "COc1cc(Cl)c(C(=O)N[C@@H](CN[C@H]2CC[C@@H](N)CC2)Cc2ccc(C#N)cc2)cc1-c1ccc(CN[C@H](C)c2ccc(C)cc2)o1", "test": "enzyme activity, inhibitor", "conditions": "1 µM", "measurement": "remaining activity", "value": "109%"}
{"Compound": "C[C@@H]1CCN(c2nccc(-c3cnn4ncccc34)n2)C1", "test": "binding", "conditions": "1 µM", "measurement": "remaining binding", "value": "92%"}
{"Compound": "CN1CC(Oc2cnc(C#N)cc2-c2ccn3nc(NC(=O)C4CC4)cc3c2)C1", "test": "enzyme activity, inhibitor", "conditions": "1 µM", "measurement": "inhibition", "value": "17%"}
{"Compound": "O=C(Nc1cnn(-c2csc(C(=O)NC3COC3)c2)c1)Nc1c(F)cccc1Cl", "test": "enzyme activity, inhibitor", "conditions": "5 µM", "measurement": "remaining activity", "value": "93.3%"}
{"Compound": "CC(C)(C)c1nc2c(s1)c1nc(N)ncc1c1ccc(NS(=O)(=O)c3c(F)cccc3F)c(F)c12", "test": "enzyme activity, inhibitor, radiometric", "conditions": "1 µM", "measurement": "remaining activity", "value": "103%"}
{"Compound": "Cn1cncc1C1=CN(c2ncnc3[nH]cnc23)CCS1", "test": "enzyme activity, inhibitor, radiometric", "conditions": "50 nM", "measurement": "inhibition", "value": "14.1%"}
{"Compound": "CCCCN(CCCC)C(=O)CN1C[C@@H](c2cc(OC)c3c(c2)OCO3)[C@H](C(=O)O)[C@H]1CC(C)(C)CCC", "test": "cell-free assay, competition with immobilised ligand", "conditions": "1 µM", "measurement": "remaining binding", "value": "96.8%"}
{"Compound": "COc1cc(/C=C/C(=O)CC(=O)/C=C/c2ccc(O)c(OC)c2)ccc1O", "test": "enzyme activity, inhibitor", "conditions": "1 µM", "measurement": "activity vs control", "value": "98%"}
{"Compound": "CN([C@@H]1CCc2c(CC(=O)O)c3cc(S(C)(=O)=O)ccc3n2C1)S(=O)(=O)c1ccc(F)cc1", "test": "cell-free assay, competition with immobilised ligand", "conditions": "1 µM", "measurement": "remaining binding", "value": "95%"}
{"Compound": "COc1cc(Nc2cnc(C#N)c(O[C@H](C)CN(C)C)n2)ncc1-c1cnn(C)c1", "test": "enzyme activity, inhibitor, radiometric", "conditions": "1 µM", "measurement": "remaining activity", "value": "95%"}
{"Compound": "N#Cc1ccc(Nc2ccc3[nH]c(=O)[nH]c3c2)c(Cl)c1", "test": "cell-free assay, competition with immobilised ligand", "conditions": "1 µM", "measurement": "remaining binding", "value": "100%"}
{"Compound": "Cc1sc(C(=O)NC2COC2)cc1-n1cc(NC(=O)Nc2c(F)cccc2Cl)cn1", "test": "enzyme activity, inhibitor", "conditions": "10 µM", "measurement": "remaining activity", "value": "88.9%"}
